Measured values reported in the EternaBench riboswitch data.

Tested on: MS2 coat protein
Test: apparent Kd, MS2 coat protein; higher = weaker binding; RNA-MaP array; FMN 200 µM where present
Outline: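 In 100 mM Tris-HCl pH 7.5, 80 mM KCl, 4 mM MgCl2, BSA, DTT, yeast tRNA and Tween-20, SNAP-549-labelled MS2 coat protein was titrated from 0.7 or 1.5 nM, doubling to 3 µM, over designs transcribed by stalled E. coli RNA polymerase on Illumina sequencing-chip clusters. This was done first without ligand, then with ligand held constant. After green signal was normalised to red-channel RNA signal and control-cluster median Fmax, the apparent Kd was taken as the median of filtered per-cluster binding-curve fits.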

[1] = designed as: OFF switch for flavin mononucleotide, no ligand
[2] = ligand present: flavin mononucleotide, designed as: OFF switch for flavin mononucleotide
[3] = designed as: ON switch for flavin mononucleotide, no ligand
[4] = ligand present: flavin mononucleotide, designed as: ON switch for flavin mononucleotide

## AACGAGGCAGGAUAUACAUGAGGAUCACCCAUGUGCUUGCAUGGCGUGGGAAGUCAUCGUAGAAGGGCCAUGCC
[1]
  apparent Kd: 154 nM
[2]
  apparent Kd: 74.2 nM

## UUUUACGAAGGAUAUACAUUUUUUUUAUUAUUUUCAUUAUUACAUGAGGAUCACCCAUGUAGAAGGUCGAUUUU
[1]
  apparent Kd: 24.3 nM
[2]
  apparent Kd: 23.7 nM

## CAAACGUGAGGAUAUACAUGAGGAUCACCCAUGUGCUCCUCUAAACUGAAGAAGUAAUGUAGAAGGCACGUUUG
[1]
  apparent Kd: 39.2 nM
[2]
  apparent Kd: 17.7 nM

## AACUGACAUGAGGAUCACCCAUGUCAGGAUAUGACUUGACGAAAUAAAACACGUCAUGUCAGAAGGGACAUGAA
[1]
  apparent Kd: 17.4 nM
[2]
  apparent Kd: 15.2 nM

## CCGGAUAUGCAGGAUAUCGUAUCGGAAACGAUACGAGAAGGGUAUACAUGAGGAUCACCCAUGUGUCCUACCGG
[1]
  apparent Kd: 23 nM
[2]
  apparent Kd: 33.1 nM

## CUUGUUUAUGUGAGGAUAUACUGUUAGUAUAGUUUGUAGAAGGUACAUGAGGAUCACCCAUGUUUAUUACUCUU
[1]
  apparent Kd: 13.7 nM
[2]
  apparent Kd: 13.8 nM

## GGUGGCCGAGGAUAUACGGACGUGUCGCCGGGUGUCGUGGGACAUGAGGAUCACCCAUGUAGAAGGUGGUUGUC
[1]
  apparent Kd: 187 nM
[2]
  apparent Kd: 147 nM

## AUGGACGCAGGAUAUACAUGAGGAUCACCCAUGUGAGGUAGGUAAGUAGGAAGUGAAGGUAGAAGGGCGAGAGA
[1]
  apparent Kd: 67.2 nM
[2]
  apparent Kd: 95.3 nM

## AAGGAGUGAGGAUAUGCGCGGGCACGCUCUAAAUAAGAAAGACAUGAGGAUCACCCAUGUAGAAGGCACAAUAA
[1]
  apparent Kd: 19.9 nM
[2]
  apparent Kd: 32.5 nM

## GUCGAAGCCGUACUGGUCGACGGUCAGGAUAUACAUGAGGAUCACCCAUGUGCUAUUGAUACUAUGUAGAAGGGACCCACCGCA
[1]
  apparent Kd: 13.3 nM
[2]
  apparent Kd: 19 nM

## CCAUCGAGUGUGAGGAUAUGCUGUUCCUUGGAGCAGCAGAAGGCACAUGAGGAUCACCCAUGUGGAUACGGUGG
[1]
  apparent Kd: 34.3 nM
[2]
  apparent Kd: 251 nM

## UGCUGACGAGGAUAUACAUGAGGAUCACCCAUGUUGGUUCAGCGACUUCGGUCGCAAUGUAGAAGGCGUCAGCU
[1]
  apparent Kd: 410 nM
[2]
  apparent Kd: 277 nM

## GGGUGAUGUAGAGGAUAUCCAGGACGAUACAGAGGAGAAGGCUACAUGAGGAUCACCCAUGUCACCGGGAUAAAGCUGUAGAGU
[1]
  apparent Kd: 39.8 nM
[2]
  apparent Kd: 109 nM

## GAUAAGGAAGGAUAUGUGGCCUUAUACAUGAGGAUCACCCAUGUUACGACAUACCACUACACAGAAGGUCUAUUAC
[1]
  apparent Kd: 32.2 nM
[2]
  apparent Kd: 30.5 nM

## GAGUGGAAGGCCGCUACAUGAGGAUCACCCAUGUGCUAAGCACAGGAUAUCGCGUGGGCCCGACGCGAGAAGGGUGACGGCCUG
[3]
  apparent Kd: 582 nM
[4]
  apparent Kd: 246 nM

## GAGUAGUUAAAAGGAUAUUGAUUAUUGUAGGAUCAAGAAGGUUUUAACAUGAGGAUCACCCAUGUAGGACUAUAAAUGUGAAAA
[3]
  apparent Kd: 17.5 nM
[4]
  apparent Kd: 15 nM

## UUGAACAUAGGAUAUAGUUGUUUGUACAUGAGGAUCACCCAUGUUAGGGAUGUUUUGUUUCUAGAAGGAUGUUGAU
[1]
  apparent Kd: 170 nM
[2]
  apparent Kd: 80.3 nM

## AGGGAUAAAGGAUAUACAUGAGGAUCACCCAUGUUGAGGAAAGUGAGAGGUGGCGAUAGUAGAAGGUUAGGUGG
[1]
  apparent Kd: 92.6 nM
[2]
  apparent Kd: 70.1 nM

## AAAGAGCGAGGAUAUACAUGAGGAUCACCCAUGUGAAGAUGCAUGGUCUGAACGUCUGGUAGAAGGCGUAUGAA
[1]
  apparent Kd: 161 nM
[2]
  apparent Kd: 182 nM

## GUACGGAAGGAGAAGGGCUAGGAGGUCCAGUUUAUGUGUGUUGCAACAUGAGGAUCACCCAUGUAGCAGGAUAUCCUUUGUACA
[1]
  apparent Kd: 85.6 nM
[2]
  apparent Kd: 177 nM

## GGAUAGGACAGAGGAUAUACGUGGUAGAGAUACUAGCAAAAUUUCCUCACAUGAGGAUCACCCAUGUAGAAGGCUGUCCUAUCG
[1]
  apparent Kd: 532 nM
[2]
  apparent Kd: 19.1 nM

## GGGUCGUCAGGAUAUACAUGAGGAUCACCCAUGUGACCACACUUACCUAUCGCUCGCUGUAGAAGGGAUGAUGA
[1]
  apparent Kd: 30.3 nM
[2]
  apparent Kd: 27.1 nM

## AAACAGGGAGGAUAUACAUAGAUCGUCUAACCUAAUUGGUCACAUGAGGAUCACCCAUGUAGAAGGCCCUUAGG
[1]
  apparent Kd: 24.6 nM
[2]
  apparent Kd: 144 nM

## AGUGCGUAUGUGAGGAUAUGCUGGUCCUUGGCUCGGCAGAAGGCACAUGAGGAUCACCCAUGUGGUGUCGUACU
[1]
  apparent Kd: 239 nM
[2]
  apparent Kd: 47.1 nM

## GCCAGGAUGUAAGGAUAUGCUGAGGAAUACUCAGCAGAAGGUACAUGAGGAUCACCCAUGUAAUCCAAUAAUAAAUAACCUGGC
[1]
  apparent Kd: 11.3 nM
[2]
  apparent Kd: 23.4 nM

## GCUGCGUACGCAGGAUAUACAUGAGGAUCACCCAUGUAACUCGAACUCUAAGCGGGUGCGCGCAUGUAGAAGGGCGGGCGAGCC
[1]
  apparent Kd: 35 nM
[2]
  apparent Kd: 67.9 nM

## AAGAAGUGAGGAUAUGUAUCAGUAUAGUUGCCUAUACUGAUGUAGAAGGCACAUGAGGAUCACCCAUGUCCUAA
[1]
  apparent Kd: 20.8 nM
[2]
  apparent Kd: 25 nM

## AACAAGAGGAUCACCCAUGUAACAUGAGGAUCACCCAUGUUCAAGGAUAUGUACAUGAUACAUGUACAGAAGGUGAAUUGGACU
[1]
  apparent Kd: 21 nM
[2]
  apparent Kd: 36.2 nM

## UUUCGGUGGCUGGAGGAUAUCCUGGUUGUUACAUGAGGAUCACCCAUGUGCCGCGCGGUGCGCUGGGAGAAGGCCGGCGGCCCUU
[3]
  apparent Kd: 37.7 nM
[4]
  apparent Kd: 16.1 nM

## GCUGCGCGAGGAUAUGCGGUUUGUGCUUUGGCCCGUGGCGUACAUGAGGAUCACCCAUGUAGAAGGCGUGUGGG
[1]
  apparent Kd: 21.4 nM
[2]
  apparent Kd: 21.7 nM

## ACACGUGUGUCAGGAUAUCACACUAAUUGGACUAACUAUAUGAAAGCACAUGAGGAUCACCCAUGUGAGAAGGGACGCCACCUG
[1]
  apparent Kd: 12 nM
[2]
  apparent Kd: 9.97 nM

## AGCGAACAGGCUAACAUGAGGAUCACCCAUGUGGACUCAUGGUAGGAUAUCGGGAAGGAGGAAACCGAGAAGGGCCGGUGAGCG
[3]
  apparent Kd: 150 nM
[4]
  apparent Kd: 70.8 nM

## UACCACGACAACGCGGUAUCACAUGAGGAUCACCCAUGUUCACAGGAUAUGCGAUAGCCAACGAAGCAGAAGGGUGAUUACUUA
[3]
  apparent Kd: 70.2 nM
[4]
  apparent Kd: 158 nM

## AUUCAGUCAGGAUAUCGUUAAUUUAAUUGUUUGUUUUAGUUCGAGAAGGGACAUGAGGAUCACCCAUGUACUUA
[1]
  apparent Kd: 25.9 nM
[2]
  apparent Kd: 27.3 nM

## AAGACAUGAGGAUCACCCAUGUAAAGACCGGUCGAUCAAUGUGAGGAUAUACGAUAAUUGAUAGGGUAGAAGGCACUGGGUUGA
[3]
  apparent Kd: 264 nM
[4]
  apparent Kd: 151 nM

## CGAGUUUUUGAGAAGGCAUAUAAUAAGAUUUCCCAUGUUAACAUGAGGAUCACCCAUGUUUAGUAUGAGGAUAUCAGUAGGUCG
[1]
  apparent Kd: 5.79 nM
[2]
  apparent Kd: 5.8 nM

## GGAGCCGGCACUGAGGAUAUUCAUAUUAAAACAUGAGGAUCACCCAUGUAGGCCAGAAGGCCUUGGGAGAAGGCAGGUCGGCUCG
[3]
  apparent Kd: 423 nM
[4]
  apparent Kd: 27.9 nM

## GCCCUCGCUGAGGAUAUUAUCUGGUUCGAUUGAUAAGAAGGCAGUACAUGAGGAUCACCCAUGUGGUUCGUCCG
[1]
  apparent Kd: 76.7 nM
[2]
  apparent Kd: 363 nM

## AUACGGGCCCAGAAGGUGCCAGCGAGAGCUGCACAUGAGGAUCACCCAUGUUGUCGGUGACGACGCAAGGAUAUGGGCCCGUAU
[3]
  apparent Kd: 23.4 nM
[4]
  apparent Kd: 6.63 nM

## UCCUCGAUGUAGAAGGCCGCGUCCGGCUCACGCGGAGGAUAUACAUGAGGAUCACCCAUGUGUUUGUGGCUAAUAUGGUACGAA
[1]
  apparent Kd: 159 nM
[2]
  apparent Kd: 18.2 nM

## GGUCCACAUGAGGAUCACCCAUGUUAGGAUAUCUCGUCCGAGCAGUUAUGGGCCGGGCAGAGAAGGAAUGUGAA
[1]
  apparent Kd: 30.3 nM
[2]
  apparent Kd: 26.6 nM

## CUUUUGUGAGGAUAUCAGUAGUAAUACAAUAGUAUUACUAUUGAGAAGGCACAUGAGGAUCACCCAUGUUCCUC
[1]
  apparent Kd: 39.4 nM
[2]
  apparent Kd: 156 nM

## CACGUCUGGAAACGGAGCGGCCAACAUGAGGAUCACCCAUGUGAGGAUAUGCCUACUAAAAGUAGGCAGAAGGCGCAAUUGGCA
[1]
  apparent Kd: 31.2 nM
[2]
  apparent Kd: 44.7 nM

## UUAUUUAGGUAGGAUAUCGAUACUAAUUACUAUCGAGAAGGGUCUACAUGAGGAUCACCCAUGUUAGCAUGUUU
[1]
  apparent Kd: 27.2 nM
[2]
  apparent Kd: 25.5 nM

## GUCAGCUCGUGAGGAUAUACAACACUGCUUCGGCAGUGUAUUAAGAUCACAUGAGGAUCACCCAUGUAGAAGGCACGAGCUUAU
[1]
  apparent Kd: 13.5 nM
[2]
  apparent Kd: 233 nM

## UGCUGGGAAUCAGGAUAUACGUGGUAUCCUGAGCACAUGAGGAUCACCCAUGUAGAAGGGAUUCCGCGGUGAGAUUCCGAAACA
[1]
  apparent Kd: 4.97 nM
[2]
  apparent Kd: 5.45 nM

## GUCCUACAUGAGGAUCACCCAUGUGAGGAUAUGUGGUUAGCUGCUAGGUAGUUAGUAUGCAGAAGGUACGUGAA
[1]
  apparent Kd: 14.8 nM
[2]
  apparent Kd: 15.5 nM

## AUUUCGUUAGCAGGAUAUGGACAGGCCUGUCCGUAUUGAGUCAGUAACAUGAGGAUCACCCAUGUCCAGAAGGGCUCGAAGUAU
[1]
  apparent Kd: 7.83 nM
[2]
  apparent Kd: 15.3 nM

## CUAUGAAGAAUAGGAUAUUCGAUCAUGAGGAUAGAAGAAGGGUUACAUGAGGAUCACCCAUGUAUGCACAUGAGGAUCCCUUAG
[1]
  apparent Kd: 167 nM
[2]
  apparent Kd: 195 nM

## GGUUGGCGAGGAUAUACAUGAGGAUCACCCAUGUGGUCCUGUGGCUGGUCAAACCUUUGUAGAAGGCGCGGGUC
[1]
  apparent Kd: 236 nM
[2]
  apparent Kd: 228 nM

## CCAGAGGUCACAGGAUAUGACUUGUCCAAUUAGUCAGAAGGGUGAAUCACAUUAUGUAUACAUGAGGAUCACCCAUGUCCUACG
[3]
  apparent Kd: 214 nM
[4]
  apparent Kd: 1040 nM

## UAUACACAUGAGGAUCACCCAUGUGAGGAUAUGCGUACGUUGUCCGUAGGCGACGUGCGCAGAAGGCGCAAGGU
[1]
  apparent Kd: 72.7 nM
[2]
  apparent Kd: 104 nM

## CACCGUUAGCGAGGAUAUCGUACAUGAGGAUCACCCAUGUAAUAAAUGAGAAUUUCGGAUGUAUGCGAGAAGGCGCAAAUCGGC
[1]
  apparent Kd: 59 nM
[2]
  apparent Kd: 43.4 nM

## AUAUCGUUAUCAGGAUAUGGACAGGCCUGUCCGUAUUGAGACAGUAACAUGAGGAUCACCCAUGUCCAGAAGGGAUCGAUGUAU
[1]
  apparent Kd: 54.2 nM
[2]
  apparent Kd: 48.6 nM

## AAACACGGACAUGAGGAUCACCCAUGUGGCGAAAGCCUAACUAGAAGGCAGUAUGCAAAGCAUUCUGAGGAUAUGGGUUCCGUG
[3]
  apparent Kd: 188 nM
[4]
  apparent Kd: 18.1 nM

## ACGUGUUAUACAGGAUAUGUAUAGGAAUAAUCAUACAGUUAUUAAUUAAUGACAGAAGGGUAAACAUGAGGAUCACCCAUGUCA
[1]
  apparent Kd: 546 nM
[2]
  apparent Kd: 390 nM
